Shown are actives, neighbours in structure and some others; about 2.9% of the full set was active somewhere.
HTRA1 inhibitor – HTRA1 (human) protease inhibition | AID 504803 | Q92743 | actives 0.5% (n = 340,000) | inhibition, % at 5.96 µM | recombinant HTRA1, FP-rhodamine activity-based probe, fluorescence polarization; in the data active means inhibition above about 36%;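 further: 0% = enzyme with DMSO and 100% = wells lacking enzyme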
TCR-CD3 inh – blocks the human TCR-CD3 interaction; TAMRA-labeled TCR probe fluorescence, biochemical; AID 651800; actives 0.37% (n = 360,000); inhibition, % at 9.4 µM; in the data active means inhibition above about 19%;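 further: recombinant mutant TCR 2C K166C tagged with TAMRA read by polarization; 0% = receptor in buffer alone and 100% = receptor with positive control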
ATG4B inh – ATG4B (human) cysteine protease inhibition; Q9Y4P1; ATG4B cleavage of LC3-PLA2, NBD-HPC fluorescence, 1 h; inhibition, % at 8.33 µM; actives 0.51% (n = 340,000); AID 504462; in the data active means inhibition above about 40%
SIAE inh – blocks human sialic acid acetylesterase; inhibition, % at 9.66 µM; AID 1053197; SIAE FP-Rh probe binding, fluorescence polarization; actives 0.69% (n = 370,000);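 active means inhibition above a cutoff: mean of compounds within the control limits plus 3 SD of those, cut at about 17% in these data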;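 further: 0% = plate median of compound wells and 100% = probe without SIAE protein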
ABHD4 inh – inhibits mouse alpha/beta hydrolase domain 4 | inhibition, % at 8.92 µM | purified mABHD4, FP-Rh probe fluorescence polarization | AID 720543 | Q8VD66 | actives 0.54% (n = 370,000);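 active means inhibition exceeding the mean over every tested compound plus 3 SD, cut at about 30% in these data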;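 further: 0% = plate median of compound wells and 100% = S159A mutant with DMSO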
Target sequence (Q8VD66 whole entry, looked up, the tested form may be a part): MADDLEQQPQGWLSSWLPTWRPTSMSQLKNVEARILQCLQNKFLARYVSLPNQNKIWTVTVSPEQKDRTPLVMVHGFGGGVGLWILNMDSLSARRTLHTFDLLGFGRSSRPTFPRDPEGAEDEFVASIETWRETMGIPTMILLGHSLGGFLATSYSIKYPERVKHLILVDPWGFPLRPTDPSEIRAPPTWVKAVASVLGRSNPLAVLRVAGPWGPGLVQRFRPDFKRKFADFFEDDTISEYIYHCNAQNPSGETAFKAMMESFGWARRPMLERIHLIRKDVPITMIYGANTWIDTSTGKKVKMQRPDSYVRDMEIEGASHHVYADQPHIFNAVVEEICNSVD
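Assay system: mABHD4 protein; medium: HEPES pH 7.0, NaCl, Pluronic buffer; dosing: 8.92 µM, single dose; schedule: 45 min + 60 min at 25 °C; signal: FP readout, ex 525 nm / em 598 nm; read-out: normalized percent inhibition of probe labeling; repeats: single replicate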
PRMT1 FP inh – blocks human protein arginine methyltransferase 1; Q99873; recombinant PRMT1, activity-based probe fluorescence polarization; inhibition, % at 2.79 µM; actives 1.3% (n = 370,000); AID 652257;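 active means inhibition above about 21% made by adding two undisclosed values, limit read from the data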
ABHD4 confirm – confirmation of mouse ABHD4 inhibitors; AID 720658; purified mABHD4, FP-Rh probe fluorescence polarization; inhibition, % at 8.92 µM; shares compounds with ABHD4 inh; actives 55% (n = 1,800);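 active means mean inhibition across replicates above the hit cutoff set in the primary screen, cut at about 30% in these data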;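 further: 0% = wild-type ABHD4 with DMSO and 100% = catalytically dead S159A mutant with DMSO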
SIAE confirm – human SIAE inhibition, confirmation | AID 1117263 | inhibition, % at 9.66 µM | SIAE FP-Rh activity-based probe, fluorescence polarization | shares compounds with SIAE inh | actives 13% (n = 2,300);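 active means mean inhibition of the replicates above the hit cutoff set in the primary screen, cut at about 17% in these data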;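 further: 0% = SIAE with DMSO and probe and 100% = probe without SIAE; inhibitors lower polarization as more probe stays unbound to SIAE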
The depositor's hits bear a star; · = not tested or not shown.

SMILES | HTRA1 inhibitor | TCR-CD3 inh | ATG4B inh | SIAE inh | ABHD4 inh | PRMT1 FP inh | ABHD4 confirm | SIAE confirm
COc1cc2ccc(=O)oc2c(O)c1O | 10.8 | 10.8 | -21.9 | 25.8* | 31.6* | 5.4 | 6.1 | 15.4
N=c1c(C(=O)NC2CCCCC2)cc2c(=O)n3ccccc3nc2n1Cc1ccccc1 | -5.4 | -0.6 | 3.8 | 1.2 | 9.4 | -0.4 | · | ·
CN(C(=S)NC(=O)C12CC3CC(CC(C3)C1)C2)c1ccc(O)cc1 | 10.9 | 17.1 | -8.8 | 18.5* | 41.1* | 26.4* | 15.1 | 0.8
COC(=O)c1c(Cl)c2n3ccccc3c(C)c(-c3ccccc3)c-2c1C(=O)OC | 8.8 | 17.1 | -9.2 | 20.6* | 43.6* | 33.6* | 21.8 | -4.8
Brc1ccc(-c2ccc(/C=N/Nc3nc4ccccc4[nH]3)o2)cc1 | 9.9 | -0.5 | -7.7 | 19.2* | 32.5* | 4.0 | 59.4* | 33.8*
[O-][n+]1c2c(c3c4non(O)c4ccc31)CCCC2 | 20.0 | 7.7 | 3.1 | 31.4* | 35.4* | 1.0 | 26.6 | 28.4*
Cc1ccc(NC(=O)C2C(=O)N(CCO)C3(C)CC2c2ccccc2O3)cc1 (configuration not stated) | 1.0 | -0.4 | 4.0 | 4.4 | 2.4 | 0.3 | · | ·
Cc1ccccc1CN1CCCCC(NC(=O)c2cccc(F)c2)C1=O (configuration not stated) | · | · | · | -7.0 | 6.0 | -3.9 | · | ·
COC(=O)Cc1csc(Nc2ccc(F)c(Cl)c2)n1 | -0.2 | -0.7 | 2.9 | 21.6* | 35.9* | 1.2 | -2.5 | 3.4
O=[N+]([O-])c1cc(/C=N/Nc2nc3ccccc3[nH]2)c(O)cc1O | · | -1.1 | 1.8 | 22.7* | 49.3* | 0.7 | 72.0* | 21.6*
Cn1c(CNc2ccccc2O)nc2ccccc21 | 18.9 | 4.3 | -1.6 | 19.4* | 31.2* | 0.5 | 9.7 | 10.4
O=C(CCc1nc(-c2ccccc2F)no1)NCCc1ccccc1F | · | · | · | -1.8 | 3.5 | -0.1 | · | ·
COc1ccc(CCNC2=C(Cl)C(=O)N(CCc3ccccc3)C2=O)cc1OC | -22.5 | -1.4 | 12.5 | 8.4 | -4.9 | 1.9 | · | ·
COc1cccc(/C=N/NC(=O)c2cc3c(OC)ccc(OC)c3[nH]2)c1O | 25.3 | 12.4 | -15.5 | 33.9* | 36.6* | 1.6 | 62.4* | 9.3
O=[N+]([O-])c1ccc2c(c1Nc1ccccc1Cl)=NC1(CCCCC1)N=2 | · | 1.3 | -7.2 | 0.7 | 2.0 | 2.8 | · | ·
Cc1ccc(-c2cc(C(=O)NN=Cc3cccc(Oc4ccccc4)c3)[nH]n2)cc1C | · | · | · | -88.6 | -72.4 | -8.4 | · | ·
CC(C)N1C(=O)CC(Nc2ccc(N3CCOCC3)cc2)C1=O (configuration not stated) | 10.3 | 1.7 | -8.5 | 20.7* | 32.6* | 11.0 | 42.5* | 3.0
COc1ccc(Cc2c(O)nc(SCC(C)C)[nH]c2=O)cc1 | -2.6 | -2.2 | -2.0 | -9.5 | -0.5 | 4.3 | · | ·
Cc1ccc(O)c(C(=O)c2cnn(C(=O)COc3ccc(Cl)cc3)c2)c1 | -4.0 | -0.4 | 5.9 | 3.3 | 0.7 | -1.5 | · | ·
CCOC(=O)[C@@]12CCCC3=C1N(CCC3)C(=O)[C@H]2CC(=O)NCc1cccc(C(F)(F)F)c1 | · | · | · | 2.8 | -1.6 | 4.5 | · | ·
Oc1cccc2c(NC(=S)Nc3ccc(SC(F)F)cc3)cccc12 | 23.4 | -5.1 | -16.7 | 19.0* | 40.0* | 17.0 | -1.9 | 2.5
COc1cc(Cl)cc(/C=N\NC(=O)c2ccc3c(c2)OCO3)c1O | 10.0 | -5.1 | · | -4.7 | 21.3 | -1.7 | · | ·
O=C(NC(=S)Nc1cccc2c(O)cccc12)c1ccccc1[N+](=O)[O-] | 7.8 | 10.9 | -3.1 | 23.0* | 48.0* | 10.2 | -10.7 | -4.2
COC(=O)CN=Cc1c(C)[nH]n(-c2ccccc2)c1=O | -4.3 | -2.9 | -9.7 | -0.5 | 0.7 | -1.5 | · | ·
O=C(NC(=S)Nc1cccc2c(O)cccc12)c1ccco1 | 3.3 | 3.8 | -2.6 | 17.2* | 30.1* | 6.0 | 3.8 | 1.6
C=CCN1[C@H](C#N)[C@@H](c2ccccc2)[C@H]1CO | · | · | · | -0.6 | 1.6 | -3.8 | · | ·

Bioassay records from PubChem BioAssay.
